Results gathered from unrelated publications.
Compare with care: the assays were run in different laboratories.
Target: Serine/threonine-protein kinase pim-1 (PIM1, Homo sapiens, UniProt P11309)

| SMILES | test | conditions | remaining binding [%] |
| --- | --- | --- | --- |
| Cc1cnc(Nc2ccc(C(=O)N3CCC(N4CCCC4)CC3)cc2)nc1-c1cc2ccccc2s1 | binding, competition with immobilised ligand | 1 µM | 75 |
| O=C1NC(c2ccccn2)Sc2ccccc21 (centres unmarked) | cell-free assay, competition with immobilised ligand | 1 µM | 82 |
| N[C@@H]1CCN(c2nccc(-c3cnn4ncccc34)n2)C1 | binding | 1 µM | 100 |
| Cc1cc(-n2nc(Cc3cc(F)cc(C(F)(F)F)c3)nc2C)ccc1C(N)=O | cell-free assay, competition with immobilised ligand | 1 µM | 100 |
| c1cncc(-c2cccc(Nc3nccc(NC4CCCCC4)n3)c2)c1 | binding, competition with immobilised ligand | 10 µM | 42 |
| CCN1CCN(Cc2ccc(C(=O)Nc3ccc(C)c(Oc4ccc5c(c4)CC(=O)N5)c3)cc2C(F)(F)F)CC1 | binding, competition with immobilised ligand | 1 µM | 100 |
| C[C@@H]1CCN(c2nccc(-c3cnn4ncccc34)n2)C1 | binding | 1 µM | 84 |
| CNC(=O)[C@@H]1CC[C@@H](n2c(-c3ccc4cnccc4c3)nc3ccc(C(=O)NCc4cccc(C(N)=O)c4)cc32)C1 | binding, competition with immobilised ligand | 1 µM | 100 |
| C[C@@H](c1ccc(-n2cnc3c(N)ncnc32)cc1)N1CCc2nn(C)c(Cc3ccccc3)c2C1=O | binding, competition with immobilised ligand | 0.1 µM | 97 |
| FC(F)(F)Oc1cccc(-c2cnc3ccc(-c4ccncc4)nn23)c1 | cell-free assay, competition with immobilised ligand | 5 µM | 23 |
| Cn1nc(C(=O)NCc2ccc(C(=O)O)cc2)cc1-c1ccc2[nH]ccc2c1 | cell-free assay, competition with immobilised ligand | 0.1 µM | 91 |
| C[C@@H]1CN(c2ccc3ncc(-c4ccc5[nH]nc(C6CC6)c5c4)n3n2)C[C@H](C)O1 | binding, competition with immobilised ligand | 0.5 µM | 19 |
| COc1cnc(Nc2cccc(S(N)(=O)=O)c2)nc1N1CCN(c2ccccc2)CC1 | binding, competition with immobilised ligand | 1 µM | 95 |
| O=C(O)c1cc(-c2ccc(C3CCNCC3)cc2)c2ccc(-c3ccc(C(F)(F)F)cc3)cc2c1 | cell-free assay, competition with immobilised ligand | 1 µM | 100 |
| F[C@@H]1CCN(c2nccc(-c3cnn4ncccc34)n2)C1 | binding | 1 µM | 100 |
| FC(F)(F)c1ccc2c(c1)nc(-c1cccnc1)n2C1CC1 | cell-free assay, competition with immobilised ligand | 1 µM | 94 |
| O=C(Nc1c[nH]nc1C(=O)NC1CCNCC1)c1cc(F)cc(F)c1 | binding, competition with immobilised ligand | 1 µM | 100 |
| O=C(NCCCN1CCOCC1)c1ccc(Nc2ncc(Cl)c(-c3ccc(Cl)s3)n2)cc1 | binding, competition with immobilised ligand | 1 µM | 100 |
| CN(C)c1ncc(F)c(-c2cnn3ncccc23)n1 | binding | 1 µM | 82 |
| O=C(c1ccc(Nc2nccc(-c3cc4ccccc4s3)n2)cc1)N1CCC(N2CCCC2)CC1 | binding, competition with immobilised ligand | 1 µM | 75 |
| CN(C)c1nccc(-c2cnn3ncccc23)n1 | binding | 1 µM | 81 |
| CCC(=N\O)/C(C)=C/c1ccc(F)cc1 | cell-free assay, competition with immobilised ligand | 1 µM | 85 |
| CN(C)c1nccc(-c2cnc3ncccn23)n1 | binding | 1 µM | 82 |
| C=CC(=O)N1CCC(C(=O)NCC(=O)N2CCN(c3nc(-c4cnc(N)nc4C(F)F)nc(N4CCOCC4)n3)CC2)CC1 | binding, competition with immobilised ligand | 1 µM | 95 |
| Nc1cnc(N2CCc3cc(S(=O)(=O)Nc4c(F)cc(Cl)cc4F)cc(N4CCCC4=O)c32)nc1 | cell-free assay, competition with immobilised ligand | 1 µM | 88 |
| CC1CCCN1c1nccc(-c2cnn3ncccc23)n1 (centres unmarked) | binding | 1 µM | 100 |
